Experimental data pooled from the literature.
Each line is one published result; the experiments were not run side by side.
Target: Tyrosine-protein kinase Yes (YES1, Homo sapiens, UniProt P07947)

C[C@@H]1CN(c2cc(-c3n[nH]c4ccc(OC5(C)CC5)cc34)ncn2)C[C@H](C)O1 — remaining binding (cell-free assay; competition with immobilised ligand; 0.1 µM): 80%
COc1cc2ncnc(Nc3ccc(Oc4ccccc4)c(C)c3C)c2cc1OC — inhibition (enzyme activity; inhibitor; 1 µM): 88%
Nc1ncnc2occ(-c3ccc(NC(=O)Nc4cc(C(F)(F)F)ccc4F)cc3)c12 — remaining signal (cell-free assay; 20 µM): 2.9%
c1ccc(CNc2nc(N3CCOc4ccccc43)nc3c2CCCC3)cc1 — inhibition (target engagement in cells; inhibitor; chemoproteomics; 20 mM): -4.3%
CNC(=O)c1cc(Oc2ccc(NC(=O)Nc3ccc(Cl)c(C(F)(F)F)c3)cc2)ccn1 — remaining signal (cell-free assay; 0.5 µM): 82.8%
COc1cc(Cl)c(C(=O)N[C@@H](CN[C@H]2CC[C@@H](N)CC2)Cc2ccc(C#N)cc2)cc1-c1ccc(CN[C@H](C)c2ccc(C)cc2)o1 — remaining activity (enzyme activity; inhibitor; 1 µM): 62%
CC(=O)c1c(NS(C)(=O)=O)c2cc(-c3ccc(Cl)cc3)c(-c3ccc(Cl)cc3Cl)nc2n(C)c1=O — remaining binding (cell-free assay; competition with immobilised ligand; 1 µM): 96%
CN1CC(Oc2cnc(C#N)cc2-c2ccn3nc(NC(=O)C4CC4)cc3c2)C1 — inhibition (enzyme activity; inhibitor; 1 µM): 86%
Cc1ccc(C(=O)NCc2ccsc2)cc1C#Cc1cn(C(C)C)c2ncnc(N)c12 — activity vs control (enzyme activity; inhibitor; 1 µM): 2%
O=C(O)[C@H]1[C@H](Cn2nnc3ccccc3c2=O)CC[C@@H]1C(=O)c1ccc(OCCC2CCOCC2)cc1 — remaining binding (cell-free assay; competition with immobilised ligand; 1 µM): 100%
COc1cc(Nc2cnc(C#N)c(O[C@H](C)CN(C)C)n2)ncc1-c1cnn(C)c1 — remaining activity (enzyme activity; inhibitor; radiometric; 1 µM): 93%
O=C(Nc1cnn(-c2csc(C(=O)NC3COC3)c2)c1)Nc1ccccc1Cl — remaining activity (enzyme activity; inhibitor; 5 µM): 96.5%
CN(c1ncccc1CNc1nc(Nc2ccc3c(c2)CC(=O)N3)ncc1C(F)(F)F)S(C)(=O)=O — inhibition (enzyme activity; inhibitor; 1 µM): 51.6%
Cc1sc(C(=O)NC2COC2)cc1-n1cc(NC(=O)Nc2c(F)cccc2Cl)cn1 — remaining activity (enzyme activity; inhibitor; 10 µM): 81.4%
CN(C)C(=O)Cn1cc(-c2nc(C3(c4ccc(-c5cnc(N)nc5)cc4)CC3)no2)cn1 — remaining binding (cell-free assay; competition with immobilised ligand; 1 µM): 87%
COc1cc(/C=C/C(=O)CC(=O)/C=C/c2ccc(O)c(OC)c2)ccc1O — activity vs control (enzyme activity; inhibitor; 1 µM): 62%
CC(C)(O)[C@H]1CC[C@H](Nc2ccc3ncc(-c4cccc(C(F)(F)F)c4)n3n2)CC1 — remaining activity (enzyme activity; inhibitor; 1 µM): 18.1%
CC(C)(C)c1nc(-c2cccc(NS(=O)(=O)c3c(F)cccc3F)c2F)c(-c2ccnc(N)n2)s1 — remaining activity (enzyme activity; inhibitor; radiometric; 1 µM): 105%
CCCCNc1ncc2c(-c3ccc(F)cc3)nn(C[C@H]3CC[C@H](N)CC3)c2n1 — inhibition (target engagement in cells; inhibitor; chemoproteomics; 20 mM): 92.8%
FC(F)(F)Oc1cccc(-c2cnc3ccc(-c4ccncc4)nn23)c1 — activity vs control (enzyme activity; inhibitor; radiometric; 1 µM): 82%
CC/C(=N\NC(=O)NCc1cccc(O)c1)c1ccc(O)c(C)c1O — inhibition (enzyme activity; inhibitor; 0.1 µM): 4.5%
CCCCN(CCCC)C(=O)CN1C[C@H](c2cc(OC)c3c(c2)OCO3)[C@@H](C(=O)O)[C@@H]1CC(C)(C)CCC — remaining binding (cell-free assay; competition with immobilised ligand; 1 µM): 100%
CC(C)(C)C(=O)c1sc(NC2CCCCC2)nc1N — remaining activity (enzyme activity; inhibitor; 10 µM): 109%
CO[C@@H](C)c1c(Nc2ccc([C@H](N(C)C(=O)C3CCS(=O)(=O)CC3)C(F)(F)F)cc2)cnc2cc(Cl)nn12 — remaining binding (cell-free assay; competition with immobilised ligand; 1 µM): 99%
Oc1cccc(-c2nc(N3CCOCC3)c3oc4ncccc4c3n2)c1 — remaining activity (enzyme activity; inhibitor; 10 µM): 92%
C[C@@H](c1cccc(C#N)c1)n1cc(Cl)cc(C(N)=O)c1=N — remaining binding (cell-free assay; competition with immobilised ligand; 1 µM): 93%
Nc1nc(Nc2ccccc2)sc1C(=O)c1c(F)cccc1F — remaining activity (enzyme activity; inhibitor; 10 µM): 26%
O=C1NC(=O)c2cc(Nc3ccc(F)cc3)c(Nc3ccc(F)cc3)cc21 — remaining signal (cell-free assay; 0.5 µM): 86.6%
CC(C)(O)c1cncc(-c2nc3ccc(F)cc3n2C2CC2)c1 — remaining binding (cell-free assay; competition with immobilised ligand; 1 µM): 100%
FC(F)c1nc2ccccc2n1-c1nc(N2CCOCC2)nc(N2CCOCC2)n1 — remaining activity (enzyme activity; inhibitor; 10 µM): 72%
Cc1ccc(Nc2nccc(N(C)c3ccc4c(C)n(C)nc4c3)n2)cc1S(N)(=O)=O — remaining signal (cell-free assay; 0.5 µM): 52.6%
